Laboratory results from ChEMBL document CHEMBL1926564, “Design, synthesis and biological activity of original pyrazolo-pyrido-diazepine, -pyrazine and -oxazine dione derivatives as novel dual Nox4/Nox1 inhibitors” (Bioorg Med Chem, 2011).

Key:
[1] = Efflux ratio of apparent permeability across human Caco2 cells at 10 uM after 2 hrs; format: ADME, cell-based; conditions: Caco-2
Summary of the method: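 Caco-2 monolayers grown 20 days, TEER >800 ohm·cm². Compound 10 µM final in HBSS pH 6.5 (1% DMSO), dosed apical (A→B) or basolateral (B→A), 2 h at 37 °C; both compartments sampled, LC–MS/MS cassette analysis with 5-point calibration.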

[2] = biological target: T1, NADPH oxidase 2 (Homo sapiens, UniProt P04839); experiment: Antagonist activity at human NOX2 in human polymorphonuclear cell membrane assessed as inhibition of ROS production after 20 mins by cell-free amplex red assay; format: functional
T1 sequence (P04839 whole entry): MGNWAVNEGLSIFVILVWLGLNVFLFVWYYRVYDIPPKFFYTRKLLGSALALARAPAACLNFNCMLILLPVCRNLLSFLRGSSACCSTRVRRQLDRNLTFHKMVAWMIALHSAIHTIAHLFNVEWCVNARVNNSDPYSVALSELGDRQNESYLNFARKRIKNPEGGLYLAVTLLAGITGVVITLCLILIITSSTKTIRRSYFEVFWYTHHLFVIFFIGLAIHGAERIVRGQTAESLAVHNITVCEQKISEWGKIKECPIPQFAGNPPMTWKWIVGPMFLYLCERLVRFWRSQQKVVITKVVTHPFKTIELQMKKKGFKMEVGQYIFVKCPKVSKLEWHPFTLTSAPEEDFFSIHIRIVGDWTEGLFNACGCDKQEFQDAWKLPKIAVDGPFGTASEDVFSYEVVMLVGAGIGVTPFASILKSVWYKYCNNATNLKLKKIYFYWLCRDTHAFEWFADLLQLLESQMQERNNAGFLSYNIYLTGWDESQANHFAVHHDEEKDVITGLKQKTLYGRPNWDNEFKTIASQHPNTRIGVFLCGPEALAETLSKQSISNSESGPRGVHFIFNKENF
Summary of the method: (§1)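 Membranes from tetracycline-induced (24 h) Nox-expressing cells or human PMN (Nox2), sucrose-gradient purified; or xanthine oxidase. Incubated in PBS with Amplex Red, HRP and cofactors; NADPH (Nox) or xanthine starts ROS. Compound 1 nM–100 µM, 20 min at 37 °C, plate-reader. Background without membranes or agonist. Ki by Cheng-Prusoff; mean of ≥3 experiments in triplicate.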

[3] = Clearance in Sprague-Dawley rat liver microsomes assessed per mg of protein at 0.5 uM; format: ADME, Microsome; conditions: read-out: CLH
Summary of the method: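 Pooled rat (male Sprague Dawley) or human (mixed-sex) liver microsomes at 0.5 mg/mL final, 0.1 M phosphate pH 7.4, compound 0.5 µM final, 0.25% DMSO, 37 °C; 1 mM NADPH starts reaction. Sampled 0–45 min, methanol quench with internal standard, LC/MS-MS; intrinsic clearance from compound loss.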

[4] = Oral bioavailability in Sprague-Dawley rat at 10 mg/kg; format: ADME, organism-based; conditions: in vivo
Summary of the method: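 Rats in two groups of three: 5 mg/kg iv in EDPW (10% EtOH, 10% DMA, 30% PG, 50% water) or 10 mg/kg oral in aqueous 0.5% CMC/0.25% Tween 20. Carotid arterial cannula blood sampled up to 24 h. Plasma levels by LC/MS/MS (LLOQ 1.00 ng/mL); noncompartmental analysis.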

[5] = biological target: T2, NADPH oxidase 5 (Homo sapiens, UniProt Q96PH1); experiment: Antagonist activity at human NOX5 assessed as inhibition of ROS production after 20 mins by cell-free amplex red assay; format: functional; summary of the method: as §1
T2 sequence (Q96PH1 whole entry): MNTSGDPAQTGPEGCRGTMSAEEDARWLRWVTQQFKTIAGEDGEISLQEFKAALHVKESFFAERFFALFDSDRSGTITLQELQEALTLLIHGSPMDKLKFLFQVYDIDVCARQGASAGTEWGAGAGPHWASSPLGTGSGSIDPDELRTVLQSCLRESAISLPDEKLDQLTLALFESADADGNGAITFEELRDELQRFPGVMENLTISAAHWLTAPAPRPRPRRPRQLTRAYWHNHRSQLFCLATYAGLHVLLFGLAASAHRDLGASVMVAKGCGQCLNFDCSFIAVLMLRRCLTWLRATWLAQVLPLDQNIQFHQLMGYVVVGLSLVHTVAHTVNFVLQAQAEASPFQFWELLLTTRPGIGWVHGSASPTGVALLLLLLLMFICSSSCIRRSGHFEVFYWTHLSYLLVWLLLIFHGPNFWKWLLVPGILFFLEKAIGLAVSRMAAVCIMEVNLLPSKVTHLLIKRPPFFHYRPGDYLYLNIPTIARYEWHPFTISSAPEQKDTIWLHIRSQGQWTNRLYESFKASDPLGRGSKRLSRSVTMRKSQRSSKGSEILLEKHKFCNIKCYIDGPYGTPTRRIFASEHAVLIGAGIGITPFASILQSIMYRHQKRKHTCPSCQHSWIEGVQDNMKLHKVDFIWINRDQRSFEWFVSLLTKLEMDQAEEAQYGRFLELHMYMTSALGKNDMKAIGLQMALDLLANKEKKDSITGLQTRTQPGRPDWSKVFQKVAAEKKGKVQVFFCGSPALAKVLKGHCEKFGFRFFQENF

[6] = test system: Salmonella typhimurium; experiment: Genotoxicity in Salmonella Typhimurium at 100 uM by AMES test; format: toxicity, organism-based; conditions: salmonella enterica subsp. enterica serovar typhimurium
[7] = biological target: Cytochrome P450 3A4 (Homo sapiens, UniProt P08684); experiment: Inhibition of human recombinant CYP3A4 by mass spectrophotometry; format: ADME
Summary of the method: (§2)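 Compound 0.1–25 µM (0.3% DMSO) incubated with microsomes, NADPH and isoform-specific probe substrate. CYP2C19, 2C9, 2D6, 3A4 metabolites measured by mass spectrometry; CYP1A2 by fluorescent metabolite. IC50 from reduced metabolite formation versus vehicle.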

[8] = Mutagenicity in micronucleus at 500 uM by in vitro assay; format: ADME
[9] = test system: Salmonella typhimurium; experiment: Mutagenicity in Salmonella Typhimurium at 100 uM by AMES test; format: toxicity, organism-based; conditions: salmonella enterica subsp. enterica serovar typhimurium
[10] = biological target: Xanthine dehydrogenase/oxidase (Homo sapiens, UniProt P47989); experiment: Inhibition of xanthine oxidase assessed as inhibition of ROS production after 20 mins by cell-free amplex red assay; summary of the method: as §1
[11] = biological target: Cytochrome P450 2C19 (Homo sapiens, UniProt P33261); experiment: Inhibition of human recombinant CYP2C19 by mass spectrophotometry; format: ADME; summary of the method: as §2
[12] = biological target: Cytochrome P450 2D6 (Homo sapiens, UniProt P10635); experiment: Inhibition of human recombinant CYP2D6 by mass spectrophotometry; format: ADME; summary of the method: as §2
Cytochrome P450 2D6, sequence (P10635 whole entry): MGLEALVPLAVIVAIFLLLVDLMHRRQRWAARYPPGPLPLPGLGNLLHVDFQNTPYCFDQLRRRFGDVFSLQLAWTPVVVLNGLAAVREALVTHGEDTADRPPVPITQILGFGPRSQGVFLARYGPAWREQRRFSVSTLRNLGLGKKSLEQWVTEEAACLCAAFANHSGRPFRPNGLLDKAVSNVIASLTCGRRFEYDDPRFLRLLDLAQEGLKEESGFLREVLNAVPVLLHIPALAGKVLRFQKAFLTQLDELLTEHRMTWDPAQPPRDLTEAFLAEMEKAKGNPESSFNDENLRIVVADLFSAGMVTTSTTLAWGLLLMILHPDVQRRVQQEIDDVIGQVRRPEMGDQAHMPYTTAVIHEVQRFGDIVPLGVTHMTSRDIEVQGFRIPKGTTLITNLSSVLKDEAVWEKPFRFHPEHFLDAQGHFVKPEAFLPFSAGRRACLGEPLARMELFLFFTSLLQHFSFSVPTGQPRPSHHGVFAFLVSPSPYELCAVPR

Xanthine dehydrogenase/oxidase, sequence (P47989 whole entry): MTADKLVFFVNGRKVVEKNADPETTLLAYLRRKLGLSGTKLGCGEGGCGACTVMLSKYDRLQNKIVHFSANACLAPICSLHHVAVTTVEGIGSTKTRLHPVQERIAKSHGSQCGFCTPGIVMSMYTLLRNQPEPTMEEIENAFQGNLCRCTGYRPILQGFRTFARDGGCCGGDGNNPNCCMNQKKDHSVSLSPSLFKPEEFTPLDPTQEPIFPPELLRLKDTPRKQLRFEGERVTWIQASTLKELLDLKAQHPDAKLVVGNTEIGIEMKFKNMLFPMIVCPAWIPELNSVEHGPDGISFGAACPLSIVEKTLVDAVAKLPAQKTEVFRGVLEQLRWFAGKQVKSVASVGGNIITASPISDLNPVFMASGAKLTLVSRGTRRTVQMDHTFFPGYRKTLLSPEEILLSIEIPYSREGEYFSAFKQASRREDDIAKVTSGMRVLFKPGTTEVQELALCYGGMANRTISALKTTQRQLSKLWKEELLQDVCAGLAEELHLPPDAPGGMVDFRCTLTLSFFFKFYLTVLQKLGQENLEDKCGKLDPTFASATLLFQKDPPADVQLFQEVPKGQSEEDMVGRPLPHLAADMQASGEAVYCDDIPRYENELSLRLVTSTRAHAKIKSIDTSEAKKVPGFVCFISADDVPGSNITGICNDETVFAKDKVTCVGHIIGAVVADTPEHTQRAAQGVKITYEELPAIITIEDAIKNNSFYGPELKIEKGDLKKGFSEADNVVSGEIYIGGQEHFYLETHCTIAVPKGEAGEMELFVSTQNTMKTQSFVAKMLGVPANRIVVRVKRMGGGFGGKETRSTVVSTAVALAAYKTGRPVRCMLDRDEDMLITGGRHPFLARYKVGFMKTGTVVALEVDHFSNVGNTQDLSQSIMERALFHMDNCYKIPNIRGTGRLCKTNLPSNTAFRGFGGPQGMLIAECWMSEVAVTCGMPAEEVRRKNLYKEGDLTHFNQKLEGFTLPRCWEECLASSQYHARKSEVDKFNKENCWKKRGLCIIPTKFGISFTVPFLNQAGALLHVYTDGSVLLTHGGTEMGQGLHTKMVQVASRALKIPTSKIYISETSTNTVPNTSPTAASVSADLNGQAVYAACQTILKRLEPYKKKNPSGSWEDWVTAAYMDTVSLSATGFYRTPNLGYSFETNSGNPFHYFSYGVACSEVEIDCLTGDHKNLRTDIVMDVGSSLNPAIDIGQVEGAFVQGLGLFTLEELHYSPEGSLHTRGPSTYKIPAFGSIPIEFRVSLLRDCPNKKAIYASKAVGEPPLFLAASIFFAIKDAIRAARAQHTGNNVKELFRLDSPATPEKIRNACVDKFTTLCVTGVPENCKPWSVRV
Cytochrome P450 3A4, sequence (P08684 whole entry, canonical isoform): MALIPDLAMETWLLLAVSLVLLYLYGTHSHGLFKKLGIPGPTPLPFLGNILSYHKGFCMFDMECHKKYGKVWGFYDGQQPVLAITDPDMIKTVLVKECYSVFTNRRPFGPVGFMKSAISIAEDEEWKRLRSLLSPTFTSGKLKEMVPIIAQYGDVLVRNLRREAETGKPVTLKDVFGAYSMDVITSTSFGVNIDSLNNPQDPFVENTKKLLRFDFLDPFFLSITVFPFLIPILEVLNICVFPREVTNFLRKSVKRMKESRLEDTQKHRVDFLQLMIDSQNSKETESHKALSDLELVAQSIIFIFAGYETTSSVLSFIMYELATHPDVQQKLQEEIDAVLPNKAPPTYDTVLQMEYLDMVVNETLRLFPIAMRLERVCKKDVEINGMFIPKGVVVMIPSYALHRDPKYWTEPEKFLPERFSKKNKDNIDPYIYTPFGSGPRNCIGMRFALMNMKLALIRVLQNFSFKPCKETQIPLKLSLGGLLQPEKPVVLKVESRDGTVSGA
Cytochrome P450 2C19, sequence (P33261 whole entry): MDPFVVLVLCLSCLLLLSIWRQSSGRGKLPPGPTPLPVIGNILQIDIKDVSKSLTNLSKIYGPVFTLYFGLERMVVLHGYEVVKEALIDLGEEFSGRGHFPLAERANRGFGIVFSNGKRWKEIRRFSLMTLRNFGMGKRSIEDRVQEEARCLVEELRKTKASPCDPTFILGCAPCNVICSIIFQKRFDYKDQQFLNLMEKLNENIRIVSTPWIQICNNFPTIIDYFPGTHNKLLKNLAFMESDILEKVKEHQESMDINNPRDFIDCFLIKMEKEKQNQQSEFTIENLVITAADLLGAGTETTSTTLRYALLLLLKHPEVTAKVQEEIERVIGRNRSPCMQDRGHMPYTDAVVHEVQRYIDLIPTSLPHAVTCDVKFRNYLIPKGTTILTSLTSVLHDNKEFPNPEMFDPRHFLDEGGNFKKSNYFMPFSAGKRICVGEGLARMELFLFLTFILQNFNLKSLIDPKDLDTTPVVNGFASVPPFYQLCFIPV

efflux ratio at 2 h, 10 µM [1]	Ki [2] [nM]	microsomal CLint at 0.5 µM [3] [µL/min/mg]	bioavailability [4] [%]	Ki [5] [nM]	IC50 [7] [nM]	Ki [10] [nM]	IC50 [11] [nM]	IC50 [12] [nM]	Compound	Activity [6]	Activity [8]	Activity [9]
10.1	1140	27.5	42	543	–	–	–	–	Cl.O=c1c2c3n(c(=O)cc2[nH]n1-c1ccccc1Cl)CCCN(Cc1ccccn1)C3	–	–	–
0.48	1340	64	53	414	> 25000	> 30000	> 25000	> 25000	Cl.O=c1c2c3n(c(=O)cc2[nH]n1-c1ccccc1Cl)CCCN(Cc1ccccc1)C3	Non-toxic	Non-toxic	Non-toxic
